The target in data set [1] is T1, Cytochrome P450 11B2, mitochondrial (Homo sapiens, UniProt P19099).
T1 sequence (P19099 whole entry): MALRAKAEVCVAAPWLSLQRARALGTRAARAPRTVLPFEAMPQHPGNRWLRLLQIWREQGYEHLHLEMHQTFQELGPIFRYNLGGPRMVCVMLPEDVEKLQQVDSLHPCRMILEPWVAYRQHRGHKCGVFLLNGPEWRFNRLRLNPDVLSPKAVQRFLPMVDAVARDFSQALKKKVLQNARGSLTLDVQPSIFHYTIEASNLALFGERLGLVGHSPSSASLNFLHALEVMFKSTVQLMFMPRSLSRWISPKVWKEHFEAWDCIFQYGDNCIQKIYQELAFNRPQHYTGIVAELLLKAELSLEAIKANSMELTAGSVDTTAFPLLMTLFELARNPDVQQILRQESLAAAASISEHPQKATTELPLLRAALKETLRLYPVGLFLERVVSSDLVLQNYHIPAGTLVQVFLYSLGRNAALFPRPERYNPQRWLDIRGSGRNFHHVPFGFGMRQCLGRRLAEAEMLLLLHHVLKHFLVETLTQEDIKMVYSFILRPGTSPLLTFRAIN
Kind of data set: Inhibition of human aldosterone synthase expressed in chinese hamster V79 cells at 500 nM using 11-deoxycorticosterone as substrate. As to conditions: read-out: INH.

For data set [2], the target named is T2, CYP11B1 (steroid-11beta-hydroxylase) (Homo sapiens, UniProt P15538).
T2 sequence (P15538 whole entry): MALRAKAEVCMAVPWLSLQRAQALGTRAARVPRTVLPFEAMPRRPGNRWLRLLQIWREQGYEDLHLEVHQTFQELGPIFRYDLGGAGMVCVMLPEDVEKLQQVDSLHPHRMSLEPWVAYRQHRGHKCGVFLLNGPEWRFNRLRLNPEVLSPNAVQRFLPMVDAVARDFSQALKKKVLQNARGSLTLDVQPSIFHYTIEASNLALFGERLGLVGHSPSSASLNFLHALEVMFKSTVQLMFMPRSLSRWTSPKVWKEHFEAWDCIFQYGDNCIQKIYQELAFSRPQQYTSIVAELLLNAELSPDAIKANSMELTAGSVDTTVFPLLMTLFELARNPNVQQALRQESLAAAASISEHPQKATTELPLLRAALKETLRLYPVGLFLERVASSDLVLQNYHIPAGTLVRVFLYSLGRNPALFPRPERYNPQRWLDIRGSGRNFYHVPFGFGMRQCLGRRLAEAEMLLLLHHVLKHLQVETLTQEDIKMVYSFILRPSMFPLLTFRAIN
Nature of the data set: Inhibition of human steroid-11beta-hydroxylase expressed in chinese hamster V79 cells at 500 nM using 11-deoxycorticosterone as substrate.

Data set [3] concerns the target T1, Cytochrome P450 11B2, mitochondrial. Kind of data set: Inhibition of human aldosterone synthase expressed in chinese hamster V79 cells using 11-deoxycorticosterone as substrate. It counts as cell-based.
In data set [4] the target is T3, Cytochrome P450 11B1, mitochondrial (Homo sapiens, UniProt P15538).
T3 sequence (P15538 whole entry): T2 sequence (P15538 whole entry)
Kind of data set: Inhibition of human steroid-11beta-hydroxylase expressed in chinese hamster V79 cells using 11-deoxycorticosterone as substrate. It counts as cell-based.

Another data set is filed under the species Homo sapiens. Kind of data set: Selectivity ratio of IC50 for human steroid-11beta-hydroxylase to IC50 for human aldosterone synthase.
For data set [5], the target named is T4, CYP17 (steroid 17-alpha-hydroxylase/17,20 lyase) (Homo sapiens, UniProt P05093).
T4 sequence (P05093 whole entry): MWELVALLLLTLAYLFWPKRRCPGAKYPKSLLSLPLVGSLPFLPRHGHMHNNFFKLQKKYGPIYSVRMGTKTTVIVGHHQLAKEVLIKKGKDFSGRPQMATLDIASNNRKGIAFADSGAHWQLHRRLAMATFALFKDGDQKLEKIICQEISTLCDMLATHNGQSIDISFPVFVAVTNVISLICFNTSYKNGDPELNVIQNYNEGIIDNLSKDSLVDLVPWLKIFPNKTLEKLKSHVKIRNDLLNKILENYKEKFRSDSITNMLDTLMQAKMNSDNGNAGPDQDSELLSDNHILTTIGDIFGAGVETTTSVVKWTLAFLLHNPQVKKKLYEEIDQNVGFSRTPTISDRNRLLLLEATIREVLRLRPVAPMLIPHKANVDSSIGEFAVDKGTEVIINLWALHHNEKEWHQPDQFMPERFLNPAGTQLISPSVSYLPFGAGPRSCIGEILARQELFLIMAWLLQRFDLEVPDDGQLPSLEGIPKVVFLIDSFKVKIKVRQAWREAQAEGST
Nature of the data set: Inhibition of human CYP17 expressed in Escherichia coli at 2000 nM using progesterone as substrate. The following applies: probe progesterone. Put shortly:
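50,000 g sediment of homogenate from E. coli recombinantly expressing human CYP17; substrate progesterone at 25 µM; inhibitor tested at 2.0 µM.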

The next data set deals with T5, CYP19 (aromatase) (Homo sapiens, UniProt P11511).
T5 sequence (P11511 whole entry): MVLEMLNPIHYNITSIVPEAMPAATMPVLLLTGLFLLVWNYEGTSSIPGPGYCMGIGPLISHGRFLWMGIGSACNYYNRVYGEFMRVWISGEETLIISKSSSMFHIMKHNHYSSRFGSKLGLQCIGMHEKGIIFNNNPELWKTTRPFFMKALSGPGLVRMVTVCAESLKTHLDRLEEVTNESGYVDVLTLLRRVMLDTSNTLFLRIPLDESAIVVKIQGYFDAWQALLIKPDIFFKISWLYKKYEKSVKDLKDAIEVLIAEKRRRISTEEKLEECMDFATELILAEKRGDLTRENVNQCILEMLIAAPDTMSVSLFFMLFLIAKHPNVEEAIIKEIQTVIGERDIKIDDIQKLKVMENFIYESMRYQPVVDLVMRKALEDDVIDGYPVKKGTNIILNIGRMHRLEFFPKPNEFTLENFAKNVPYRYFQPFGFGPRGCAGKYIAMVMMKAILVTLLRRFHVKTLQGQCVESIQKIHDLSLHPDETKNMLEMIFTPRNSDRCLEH
Nature of the data set: Inhibition of human placental CYP19 at 500 nM using androstenedione as substrate. The following applies: human placental CYP19, probe androstenedione. Put shortly: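 Human placental CYP19 as enzyme source; substrate androstenedione at 500 nM.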

Usually IC50 stands for the concentration at which inhibition is half-maximal.

`O=C(Nc1cccnc1)c1cncc(Br)c1`: the inhibition at 0.5 µM in data set [1] was determined as 29%; in data set [2] (probe 11-deoxycorticosterone), 0.4%.
On the same counts, the results for `O=C(Nc1cccnc1)c1ccc(-c2ccccc2)cc1` are 6% and 0%.
Turning to `O=C(Nc1cccnc1)c1ccc([N+](=O)[O-])cc1`, the values for the inhibition at 0.5 µM (in data set [1]; in data set [2] (probe 11-deoxycorticosterone); at CYP19 (aromatase)) were 64%, 0% and 0%, respectively. Besides, the IC50 was 0.145 µM in data set [3] and 24.8 µM in data set [4]. Further, the Ratio IC50 in the data set listed under Homo sapiens amounted to 171. The inhibition at 2 µM in data set [5] came to 1%.
With `O=C(Nc1cccnc1)c1cccnc1`, the figures for the inhibition at 0.5 µM in data set [1] and in data set [2] (probe 11-deoxycorticosterone) were 8% and 3%, respectively.
For `Cc1ccc(C(=O)Nc2cccnc2)cc1` the same measures were 25% and 0%.
On to `N#Cc1ccc(C(=O)Nc2cccnc2)cc1`, for which the inhibition at 0.5 µM is 81% in data set [1], 9% in data set [2] (v79) and 0.2% against CYP19 (aromatase). Also, the half-inhibitory concentration (IC50) is 0.078 µM in data set [3] and 7.5 µM in data set [4]. In addition, the Ratio IC50 in the data set filed under Homo sapiens turned out to be 96. In data set [5], the inhibition at 2 µM was 0.2%.
In the case of `O=C(Nc1cccnc1)c1cccc(Cl)c1Cl`, the inhibition at 0.5 µM in data set [1] came out at 51%; in data set [2] (probe 11-deoxycorticosterone) it was 4%.
For `O=C(Nc1cccnc1)c1ccccc1` the same measures were 30% and 2%.
For `COc1ccc(C(=O)Nc2cccnc2)cc1OC` the same measures were 2% and 0.1%.
With `O=C(Nc1cccnc1)c1cc(F)c(F)cc1F`, the inhibition at 0.5 µM in data set [1] was found to be 70%; in data set [2] (probe 11-deoxycorticosterone) it was 2%; against CYP19 (aromatase), 0%. Moreover, the IC50 in data set [3] turned out to be 0.166 µM; in data set [4], 16.1 µM. Moreover, the Ratio IC50 in the data set filed under Homo sapiens was determined as 97. In addition, the inhibition at 2 µM in data set [5] was 0.6%.
Consider `O=C1CCc2cc(-c3cncc4ccccc34)ccc2N1`, for which the inhibition at 0.5 µM in data set [2] (probe 11-deoxycorticosterone) was found to be 91%.
With `CC(C)(C(=O)c1cccnc1)c1cccnc1` [METYRAPONE], the inhibition at 0.5 µM in data set [1] came out at 79%; in data set [2] (probe 11-deoxycorticosterone), 94%; at CYP19 (aromatase) it was 0%. Also, the inhibition at 2 µM in data set [5] worked out at 0%.
In the case of `O=C(Nc1cccnc1)c1ccc(Cl)cc1`, the inhibition at 0.5 µM in data set [1] turned out to be 88%; in data set [2] (probe 11-deoxycorticosterone), 5%; on CYP19 (aromatase), 0%. The figures for the IC50 in data set [3] and in data set [4] were 0.065 µM and 10.2 µM, respectively. Besides, the Ratio IC50 in the data set filed under Homo sapiens stood at 157. The molecule further gave an inhibition at 2 µM in data set [5] of 1.3%.
Turning to `O=C(Nc1cccnc1)c1ccc(OC(F)(F)F)cc1`, the inhibition at 0.5 µM in data set [1] and in data set [2] (probe 11-deoxycorticosterone) was 3% throughout.
For the molecule `O=C(Nc1cccnc1)c1ccc(F)c(F)c1`, the inhibition at 0.5 µM was 83% in data set [1], 6% in data set [2] (probe 11-deoxycorticosterone) and 0.5% against CYP19 (aromatase). Further, the IC50 in data set [3] came out at 0.0535 µM; in data set [4], 5.92 µM. Besides, the Ratio IC50 in the data set listed under Homo sapiens came out at 111. In data set [5], this molecule returned an inhibition at 2 µM of 1%.
Turning to `O=C(Nc1cccnc1)c1ccccc1F`, the figures for the inhibition at 0.5 µM in data set [1] and in data set [2] (probe 11-deoxycorticosterone) were 34% and 1%, respectively.
In the case of `O=C(Nc1cccnc1)c1ccc(F)cc1`, the values for the inhibition at 0.5 µM (in data set [1]; in data set [2] (probe 11-deoxycorticosterone); at CYP19 (aromatase)) were 86%, 7% and 1.1%, respectively. For the same molecule, the IC50 was found to be 0.082 µM in data set [3] and 14.3 µM in data set [4]. Besides, the Ratio IC50 in the data set filed under Homo sapiens was determined as 174. Further, the inhibition at 2 µM in data set [5] turned out to be 0.3%.
For `O=C(Nc1cccnc1)c1ccc(Br)cc1`, the inhibition at 0.5 µM in data set [1] amounted to 64%; in data set [2] (v79), 0%; against CYP19 (aromatase) it was 0.1%. In addition, the IC50 in data set [3] came out at 0.104 µM; in data set [4] it was 16.7 µM. In addition, the Ratio IC50 in the data set listed under Homo sapiens turned out to be 161. The same molecule had an inhibition at 2 µM in data set [5] of 4.3%.
`O=C(Nc1cccnc1)c1ccncc1`: the inhibition at 0.5 µM came to 39% in data set [1] and 4% in data set [2] (probe 11-deoxycorticosterone).
For `O=C(Nc1cccnc1)c1cccc(Cl)c1` the same measures were 26% and 0%.
Take `O=C(Nc1cccnc1)c1ccc(C(F)(F)F)cc1`: the inhibition at 0.5 µM in data set [1] and in data set [2] (probe 11-deoxycorticosterone) was 1% in each case.
As for `COc1ccc(C(=O)Nc2cccnc2)cc1`, the inhibition at 0.5 µM in data set [1] is 19%; in data set [2] (probe 11-deoxycorticosterone) it was 0%.

Source of the values: ChEMBL document CHEMBL1641566, “N-(Pyridin-3-yl)benzamides as selective inhibitors of human aldosterone synthase (CYP11B2)” (Bioorg Med Chem Lett, 2011).
